Laboratory results published in ChEMBL document CHEMBL4190286, “Modulating the Serotonin Receptor Spectrum of Pulicatin Natural Products” (J Nat Prod, 2017).
pEC50, pIC50, pKi: −log10 of the molar value.

Assays:
Mus musculus = assay: Anticonvulsant activity in ip dosed CF1 mouse assessed as protection against 44 mA current-induced seizure after 15 mins by 6 Hz psychomotor test; type: functional; conditions: 0.25 h
In short: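 Mice received intraperitoneal doses of 10, 30 or 100 mg/kg. At 1/4, 1/2, 1, 2 and 4 h after dosing, four mice per time point were given 44 mA for 3 s through corneal electrodes to elicit a partial psychomotor seizure. The result is the number of mice protected over the number tested.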

[1] = molecular target: 5-hydroxytryptamine receptor 6 (Homo sapiens, UniProt P50406); assay: Displacement of [3H]-LSD from human 5-HT6 receptor expressed in HEK cells after 90 mins by microbeta scintillation counting analysis; type: cell-based
[2] = molecular target: T1, 5-hydroxytryptamine receptor 7 (Homo sapiens, UniProt P34969); assay: Displacement of [3H]-LSD from human 5-HT7A receptor expressed in HEK cells after 90 mins by microbeta scintillation counting analysis; type: cell-based
[3] = molecular target: 5-hydroxytryptamine receptor 2A (Homo sapiens, UniProt P28223); assay: Displacement of [3H]Ketanserin from 5-HT2A (unknown origin) receptor after 90 mins by microbeta scintillation counting analysis
[4] = molecular target: T2, 5-hydroxytryptamine receptor 1A (Homo sapiens, UniProt P08908); assay: Antagonist activity at 5-HT1A receptor (unknown origin) by Tango assay; type: functional
T2 sequence (P08908 whole entry): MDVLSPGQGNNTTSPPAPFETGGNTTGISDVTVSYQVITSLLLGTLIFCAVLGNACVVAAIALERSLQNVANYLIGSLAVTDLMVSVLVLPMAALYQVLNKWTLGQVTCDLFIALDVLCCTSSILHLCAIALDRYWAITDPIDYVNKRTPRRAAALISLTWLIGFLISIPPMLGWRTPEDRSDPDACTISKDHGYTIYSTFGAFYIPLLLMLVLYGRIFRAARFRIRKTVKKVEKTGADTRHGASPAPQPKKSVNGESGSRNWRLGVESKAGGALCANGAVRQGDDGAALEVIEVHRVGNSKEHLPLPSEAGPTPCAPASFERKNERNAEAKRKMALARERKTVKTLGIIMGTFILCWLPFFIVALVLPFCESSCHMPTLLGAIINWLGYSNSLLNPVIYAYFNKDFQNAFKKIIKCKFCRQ

[5] = molecular target: T3, 5-hydroxytryptamine receptor 2C (Homo sapiens, UniProt P28335); assay: Displacement of [3H]-Mesulergine from human 5-HT2C receptor expressed in HEKT cells after 90 mins by microbeta scintillation counting analysis; type: cell-based
T3 sequence (P28335 whole entry): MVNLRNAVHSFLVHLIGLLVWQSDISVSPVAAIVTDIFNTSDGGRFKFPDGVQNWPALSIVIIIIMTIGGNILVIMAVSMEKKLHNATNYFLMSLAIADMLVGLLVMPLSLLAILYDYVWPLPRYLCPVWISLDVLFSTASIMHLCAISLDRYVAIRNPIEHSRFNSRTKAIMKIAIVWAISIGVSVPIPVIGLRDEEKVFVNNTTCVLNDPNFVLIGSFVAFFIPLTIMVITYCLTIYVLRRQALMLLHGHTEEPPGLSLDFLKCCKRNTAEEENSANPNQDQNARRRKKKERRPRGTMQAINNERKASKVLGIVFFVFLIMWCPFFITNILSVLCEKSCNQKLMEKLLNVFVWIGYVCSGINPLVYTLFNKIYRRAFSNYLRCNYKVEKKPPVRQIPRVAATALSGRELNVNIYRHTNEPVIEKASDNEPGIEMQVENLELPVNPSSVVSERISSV

[6] = molecular target: T1, 5-hydroxytryptamine receptor 7; assay: Antagonist activity at 5-HT7A receptor (unknown origin) by Tango assay
[7] = molecular target: 5-hydroxytryptamine receptor 5A (Homo sapiens, UniProt P47898); assay: Displacement of [3H]-LSD from human 5-HT5A receptor expressed in Flp-In CHO cells after 90 mins by microbeta scintillation counting analysis; type: cell-based
[8] = molecular target: T4, 5-hydroxytryptamine receptor 3A (Homo sapiens, UniProt P46098); assay: Displacement of [3H]-GR65630 from human 5-HT3 receptor expressed in HEKT cells after 90 mins by microbeta scintillation counting analysis; type: cell-based
T4 sequence (P46098 whole entry): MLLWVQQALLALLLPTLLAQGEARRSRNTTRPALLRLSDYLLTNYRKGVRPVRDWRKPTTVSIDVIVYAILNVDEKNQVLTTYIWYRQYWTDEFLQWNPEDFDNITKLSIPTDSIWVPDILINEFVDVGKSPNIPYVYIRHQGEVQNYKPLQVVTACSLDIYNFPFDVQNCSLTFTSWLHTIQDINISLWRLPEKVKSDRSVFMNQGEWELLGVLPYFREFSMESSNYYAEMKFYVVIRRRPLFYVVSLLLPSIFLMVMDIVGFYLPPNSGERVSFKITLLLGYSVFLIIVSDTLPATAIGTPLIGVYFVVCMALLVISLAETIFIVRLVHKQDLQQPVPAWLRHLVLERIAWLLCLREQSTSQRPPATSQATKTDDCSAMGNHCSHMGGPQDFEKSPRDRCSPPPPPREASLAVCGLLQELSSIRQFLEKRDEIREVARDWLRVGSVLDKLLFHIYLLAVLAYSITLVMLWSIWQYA

[9] = molecular target: T5, 5-hydroxytryptamine receptor 1D (Homo sapiens, UniProt P28221); assay: Displacement of [3H]5-CT from human 5-HT1D receptor expressed in HEKT cells after 90 mins by microbeta scintillation counting analysis; type: cell-based
[10] = molecular target: T6, 5-hydroxytryptamine receptor 2B (Homo sapiens, UniProt P41595); assay: Displacement of [3H]-LSD from human 5-HT2B receptor expressed in HEK cells after 90 mins by microbeta scintillation counting analysis; type: cell-based
[11] = molecular target: T6, 5-hydroxytryptamine receptor 2B; assay: Antagonist activity at 5-HT2B receptor (unknown origin) by calcium release assay; type: functional
[12] = molecular target: 5-hydroxytryptamine receptor 1E (Homo sapiens, UniProt P28566); assay: Displacement of [3H]5-HT from human 5-HT1E receptor expressed in HEK cells after 90 mins by microbeta scintillation counting analysis; type: cell-based
[13] = molecular target: T3, 5-hydroxytryptamine receptor 2C; assay: Antagonist activity at 5-HT2C receptor (unknown origin) by calcium release assay; type: functional
[14] = molecular target: T7, 5-hydroxytryptamine receptor 1B (Homo sapiens, UniProt P28222); assay: Agonist activity at 5-HT1B receptor (unknown origin) at 2 uM by Tango assay; type: functional
[15] = molecular target: 5-hydroxytryptamine receptor 4 (Homo sapiens, UniProt Q13639); assay: Antagonist activity at 5-HT4 receptor (unknown origin) by Tango assay; type: functional
[16] = molecular target: T7, 5-hydroxytryptamine receptor 1B; assay: Partial agonist activity at 5-HT1B receptor (unknown origin) by Tango assay; type: functional
[17] = molecular target: T7, 5-hydroxytryptamine receptor 1B; assay: Displacement of [3H]5-CT from human 5-HT1B receptor expressed in HEK cells after 90 mins by microbeta scintillation counting analysis; type: cell-based
[18] = molecular target: T7, 5-hydroxytryptamine receptor 1B; assay: Antagonist activity at 5-HT1B receptor (unknown origin) by Tango assay; type: functional
[19] = molecular target: T5, 5-hydroxytryptamine receptor 1D; assay: Antagonist activity at 5-HT1D receptor (unknown origin) by Tango assay; type: functional

Chain of 5-hydroxytryptamine receptor 2A (P28223 whole entry): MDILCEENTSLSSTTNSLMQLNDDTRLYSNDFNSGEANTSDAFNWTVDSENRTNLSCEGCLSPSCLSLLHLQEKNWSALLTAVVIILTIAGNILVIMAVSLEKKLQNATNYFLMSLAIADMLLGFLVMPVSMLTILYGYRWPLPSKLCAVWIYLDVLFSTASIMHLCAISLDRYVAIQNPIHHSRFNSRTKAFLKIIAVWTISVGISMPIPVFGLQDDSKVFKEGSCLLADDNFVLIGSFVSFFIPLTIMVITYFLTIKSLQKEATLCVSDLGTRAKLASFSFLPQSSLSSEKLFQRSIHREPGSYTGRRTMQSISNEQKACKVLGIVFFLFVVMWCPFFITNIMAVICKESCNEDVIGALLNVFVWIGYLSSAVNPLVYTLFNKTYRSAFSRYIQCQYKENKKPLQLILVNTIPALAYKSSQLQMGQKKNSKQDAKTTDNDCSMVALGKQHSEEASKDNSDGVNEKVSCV
T6 sequence (P41595 whole entry): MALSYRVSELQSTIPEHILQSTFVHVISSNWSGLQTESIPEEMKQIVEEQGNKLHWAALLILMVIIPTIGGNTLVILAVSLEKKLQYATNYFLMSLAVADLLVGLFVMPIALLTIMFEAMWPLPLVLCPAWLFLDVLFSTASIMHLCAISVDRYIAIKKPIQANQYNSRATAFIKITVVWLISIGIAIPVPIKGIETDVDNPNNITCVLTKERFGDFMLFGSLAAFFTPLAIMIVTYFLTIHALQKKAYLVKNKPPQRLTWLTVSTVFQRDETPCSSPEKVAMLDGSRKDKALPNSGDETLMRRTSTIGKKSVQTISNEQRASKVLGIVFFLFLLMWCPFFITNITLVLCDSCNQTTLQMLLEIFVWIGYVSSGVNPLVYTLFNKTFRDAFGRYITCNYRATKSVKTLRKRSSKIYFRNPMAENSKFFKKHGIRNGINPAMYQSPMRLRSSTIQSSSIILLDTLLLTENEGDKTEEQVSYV
Chain of 5-hydroxytryptamine receptor 6 (P50406 whole entry): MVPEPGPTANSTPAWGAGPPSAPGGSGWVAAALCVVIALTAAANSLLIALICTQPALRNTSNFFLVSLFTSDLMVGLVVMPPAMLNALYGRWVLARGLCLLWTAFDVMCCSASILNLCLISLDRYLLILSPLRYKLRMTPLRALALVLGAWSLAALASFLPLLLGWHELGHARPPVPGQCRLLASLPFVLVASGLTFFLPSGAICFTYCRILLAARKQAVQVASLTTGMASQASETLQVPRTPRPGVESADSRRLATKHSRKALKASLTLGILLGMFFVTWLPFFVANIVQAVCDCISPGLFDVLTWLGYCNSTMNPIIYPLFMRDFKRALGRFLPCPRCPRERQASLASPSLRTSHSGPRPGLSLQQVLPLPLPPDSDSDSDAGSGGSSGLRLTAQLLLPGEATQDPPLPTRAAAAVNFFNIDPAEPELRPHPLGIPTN
Chain of 5-hydroxytryptamine receptor 1E (P28566 whole entry): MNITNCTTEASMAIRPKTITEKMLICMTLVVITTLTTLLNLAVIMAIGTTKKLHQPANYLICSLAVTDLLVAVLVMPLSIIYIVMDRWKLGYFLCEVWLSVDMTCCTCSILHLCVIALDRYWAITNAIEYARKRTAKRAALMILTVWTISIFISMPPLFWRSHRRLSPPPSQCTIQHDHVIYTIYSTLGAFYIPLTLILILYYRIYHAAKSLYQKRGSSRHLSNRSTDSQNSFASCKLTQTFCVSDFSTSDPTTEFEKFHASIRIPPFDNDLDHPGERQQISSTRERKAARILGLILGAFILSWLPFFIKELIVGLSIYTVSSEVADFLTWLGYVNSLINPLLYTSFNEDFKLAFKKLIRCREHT
T1 sequence (P34969 whole entry): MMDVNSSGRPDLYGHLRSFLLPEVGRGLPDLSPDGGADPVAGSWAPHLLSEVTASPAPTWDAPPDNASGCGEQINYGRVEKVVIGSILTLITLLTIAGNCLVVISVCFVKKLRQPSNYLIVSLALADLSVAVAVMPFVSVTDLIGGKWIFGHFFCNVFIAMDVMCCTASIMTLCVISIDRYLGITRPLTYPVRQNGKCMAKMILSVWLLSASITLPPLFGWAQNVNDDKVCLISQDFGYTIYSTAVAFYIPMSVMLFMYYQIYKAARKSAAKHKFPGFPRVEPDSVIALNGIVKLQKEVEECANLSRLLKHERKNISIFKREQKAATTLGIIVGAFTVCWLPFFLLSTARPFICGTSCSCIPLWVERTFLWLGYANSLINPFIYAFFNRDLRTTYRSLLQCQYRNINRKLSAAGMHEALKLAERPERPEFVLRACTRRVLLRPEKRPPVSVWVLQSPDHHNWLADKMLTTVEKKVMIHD
Chain of 5-hydroxytryptamine receptor 5A (P47898 whole entry): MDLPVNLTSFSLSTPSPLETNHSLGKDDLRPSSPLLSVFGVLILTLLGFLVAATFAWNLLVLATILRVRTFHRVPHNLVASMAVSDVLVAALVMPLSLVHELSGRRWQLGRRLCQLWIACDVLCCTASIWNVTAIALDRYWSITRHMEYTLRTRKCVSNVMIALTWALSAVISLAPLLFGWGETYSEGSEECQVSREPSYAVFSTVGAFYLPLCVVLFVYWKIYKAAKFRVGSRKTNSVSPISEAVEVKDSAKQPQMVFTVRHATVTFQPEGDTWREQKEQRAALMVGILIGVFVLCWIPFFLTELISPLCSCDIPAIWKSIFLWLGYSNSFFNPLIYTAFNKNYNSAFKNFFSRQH
T7 sequence (P28222 whole entry): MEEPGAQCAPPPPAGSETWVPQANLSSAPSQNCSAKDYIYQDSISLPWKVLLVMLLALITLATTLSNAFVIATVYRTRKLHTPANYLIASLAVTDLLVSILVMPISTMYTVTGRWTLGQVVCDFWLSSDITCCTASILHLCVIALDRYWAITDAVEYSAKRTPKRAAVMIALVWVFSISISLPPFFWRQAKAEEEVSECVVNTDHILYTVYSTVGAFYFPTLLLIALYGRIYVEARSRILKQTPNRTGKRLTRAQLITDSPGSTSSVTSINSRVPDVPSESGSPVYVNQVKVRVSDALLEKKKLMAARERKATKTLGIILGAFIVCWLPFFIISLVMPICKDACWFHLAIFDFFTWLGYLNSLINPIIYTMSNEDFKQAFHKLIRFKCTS
T5 sequence (P28221 whole entry): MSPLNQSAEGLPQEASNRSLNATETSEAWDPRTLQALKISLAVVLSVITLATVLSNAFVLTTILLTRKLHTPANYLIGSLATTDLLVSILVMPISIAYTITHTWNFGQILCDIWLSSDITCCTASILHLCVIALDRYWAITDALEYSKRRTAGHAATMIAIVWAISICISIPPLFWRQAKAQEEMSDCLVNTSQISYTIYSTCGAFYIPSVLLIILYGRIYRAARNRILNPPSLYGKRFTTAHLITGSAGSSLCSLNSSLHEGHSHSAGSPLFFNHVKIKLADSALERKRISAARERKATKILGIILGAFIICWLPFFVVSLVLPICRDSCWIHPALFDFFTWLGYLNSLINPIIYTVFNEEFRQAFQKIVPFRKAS
Chain of 5-hydroxytryptamine receptor 4 (Q13639 whole entry): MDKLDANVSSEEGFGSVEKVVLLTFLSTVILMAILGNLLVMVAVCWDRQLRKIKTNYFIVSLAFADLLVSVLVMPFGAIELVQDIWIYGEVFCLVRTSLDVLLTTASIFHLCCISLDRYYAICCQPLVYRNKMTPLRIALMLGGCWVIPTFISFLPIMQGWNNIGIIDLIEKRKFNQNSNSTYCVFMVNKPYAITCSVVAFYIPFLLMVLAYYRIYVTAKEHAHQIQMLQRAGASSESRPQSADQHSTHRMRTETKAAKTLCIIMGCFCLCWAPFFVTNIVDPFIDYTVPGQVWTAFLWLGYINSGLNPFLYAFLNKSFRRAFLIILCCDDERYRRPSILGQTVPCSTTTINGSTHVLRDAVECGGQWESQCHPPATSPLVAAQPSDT

Structure (SMILES)	ED50 (Mus musculus) [mg/kg]	pKi [1]	pKi [2]	pKi [3]	pIC50 [4]	pKi [5]	pIC50 [6]	pKi [7]	pKi [8]	pKi [9]	pKi [10]	pIC50 [11]	pKi [12]	pIC50 [13]	inhibition [14] [%]	pIC50 [15]	pEC50 [16]	pKi [17]	pIC50 [18]	pIC50 [19]
CCC1(C)CC(=O)NC1=O (stereo not given) [ETHOSUXIMIDE]	> 600	–	–	–	–	–	–	–	–	–	–	–	–	–	–	–	–	–	–	–
C[C@@H]1SC(c2ccccc2)=N[C@H]1Cc1c[nH]cn1 (relative stereo)	–	< 5.00	< 5.00	5.24	< 5.00	5.92	< 5.00	< 5.00	6.82	6.10	6.42	5.00	< 5.00	–	–	–	–	–	–	–
C[C@@H]1SC(c2ccccc2O)=N[C@H]1Cc1c[nH]cn1 (racemic)	–	5.59	5.44	5.85	< 5.00	6.85	–	< 5.00	6.62	5.70	7.33	6.10	< 5.00	5.17	–	–	–	–	–	–
CCCCCCOc1ccc(C2=N[C@@H](CO)[C@H](C)S2)cc1 (relative stereo)	–	< 5.00	< 5.00	5.41	< 5.00	5.77	–	< 5.00	< 5.00	< 5.00	5.37	< 5.00	< 5.00	–	100	< 5.00	6.74	< 5.00	5.72	< 5.00
COC(=O)[C@H](Cc1cnc[nH]1)NC(=O)[C@H]1N=C(c2ccccc2O)S[C@@H]1C	–	–	–	6.51	< 5.00	6.09	–	–	–	5.48	6.00	5.00	5.85	< 5.00	–	–	–	–	–	–
